# Sampled rows, rich in hits. Any-hit rate of the full collection: about 1.5%.
# bovine MsrA act = activators of bovine methionine sulfoxide reductase A. activation, % at 10.6 µM. purified bovine MsrA, absorbance read-out. AID 602163. actives 0.3% (n = 360,000); in the data active = activation above about 7.5%;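 also: 0% = vehicle and 100% = reference activator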
# proCasp7 act = activates human procaspase-7, counter-screen for procaspase-3 activators; activation, % at 8.5 µM; actives 0.093% (n = 330,000); AID 463210; P55210; recombinant procaspase-7, Ac-DEVD-pNA absorbance 405 nm; D23A/D198A/D206A triple mutant, cannot self-cleave; scale: DMSO 0, 5 µM enzyme 100;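 active = percent activation above the screen-wide mean plus 3 SD, cut at about 25% in these data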
# Target sequence (P55210 whole entry D23A/D198A/D206A): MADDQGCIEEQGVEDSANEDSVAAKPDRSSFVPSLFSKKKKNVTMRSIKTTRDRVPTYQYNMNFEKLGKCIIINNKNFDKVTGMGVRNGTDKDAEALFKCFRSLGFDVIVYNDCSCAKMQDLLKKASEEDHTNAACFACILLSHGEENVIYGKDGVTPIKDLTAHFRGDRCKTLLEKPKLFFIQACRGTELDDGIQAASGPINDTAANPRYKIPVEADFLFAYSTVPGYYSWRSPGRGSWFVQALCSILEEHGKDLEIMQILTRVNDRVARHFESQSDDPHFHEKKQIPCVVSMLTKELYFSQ
#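 Replicates: singlicate. Assay system: Procaspase-7 triple mutant (PC-7 D3A). Signal: 405 nm absorbance of p-nitroaniline. Times: 1 h preincubation, 2 h reaction. Buffer or medium: Zinc-free HEPES pH 7.4 with 300 mM NaCl, 0.01% Triton X-100. Also added: DEVD-pNA substrate. Benchmarks: DMSO wells as 0%, DMSO with 5 µM added PC-7 as 100%.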
# TbMetRS inhib = blocks T. brucei methionyl-tRNA synthetase activity | actives 0.4% (n = 360,000) | purified T. brucei MetRS, ATP depletion, Kinase-Glo luminescence | inhibition, % at 11.9 µM;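 active = inhibition above a per-plate cutoff of the control wells' mean inhibition plus 3 SD, cut at about 5.5% in these data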;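 also: 0% = DMSO wells median and 100% = median of wells with control inhibitor compound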
#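 technique = Kinase-Glo luminescence, ATP depletion format | system = purified MetRS (methionyl-tRNA synthetase) enzyme from Trypanosoma brucei | timing = 15 min preincubation, 2 h reaction, all 25 °C | evaluation = percent inhibition versus plate control medians | dosing = single dose, 11.9 µM final nominal, 0.9% final DMSO | also added = substrates ATP, L-methionine and bulk Escherichia coli tRNA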
# proCasp3 act = procaspase-3 (human) activation; P42574; recombinant procaspase-3 D3A, Ac-DEVD-pNA absorbance 405 nm; activation, % at 8.5 µM; actives 0.11% (n = 330,000); AID 463141;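 active = activation above the mean of all tested compounds plus 3 SD, cut at about 21% in these data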;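 also: 0% = DMSO alone and 100% = DMSO wells spiked with extra 5 µM PC-3 D3A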
# Target sequence (P42574 whole entry D9A/D28A/D175A): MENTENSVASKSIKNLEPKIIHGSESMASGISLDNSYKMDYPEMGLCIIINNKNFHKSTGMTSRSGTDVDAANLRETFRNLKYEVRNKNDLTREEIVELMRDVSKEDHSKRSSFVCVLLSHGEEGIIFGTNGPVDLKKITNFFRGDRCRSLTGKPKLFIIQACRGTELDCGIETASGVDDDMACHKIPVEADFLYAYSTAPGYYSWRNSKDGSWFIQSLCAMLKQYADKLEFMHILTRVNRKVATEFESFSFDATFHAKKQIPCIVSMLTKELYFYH
#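 Technique: 405 nm absorbance of p-nitroaniline, reads at 0 and 120 min; Test system: Procaspase-3 D3A mutant; Incubation: 1 h enzyme-compound preincubation, then 2 h substrate reaction, 25 °C; Repeats: singlicate, each compound tested once; Benchmarks: low control DMSO wells, high control DMSO plus 5 µM PC-3 D3A.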
# MsrA inhibitor = inhibitors of bovine MsrA; purified bovine MsrA, absorbance read-out; inhibition, % at 15.5 µM; actives 0.75% (n = 360,000); in the data active = inhibition above about 4.5%;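 also: 0% = vehicle wells with enzyme and 100% = reference inhibitor wells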
# TbMetRS confirm = Trypanosoma brucei MetRS inhibition confirmed; actives 93% (n = 1,400); inhibition, % at 11.9 µM; shares compounds with TbMetRS inhib; T. brucei MetRS enzyme, luminescence (ATP depletion); in the data active = inhibition above about 7%
# Jurkat tox = kills Jurkat cells in T. brucei MetRS counterscreen | Jurkat cells viability, ATP luminescence | actives 12% (n = 1,400) | shares compounds with TbMetRS inhib | inhibition, % at 8.3 µM; in the data active = inhibition above about 15%;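 also: 0% = vehicle and 100% = reference inhibitor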
# TbMetRS FP orth = orthogonal test for Trypanosoma brucei MetRS inhibitors | actives 44% (n = 1,400) | inhibition, % at 11.9 µM | purified T. brucei MetRS, fluorescence polarization | shares compounds with TbMetRS inhib; in the data active = inhibition above about 17%;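 also: 0% = vehicle wells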
# * = called active by the depositor; . = no result shown.
SMILES,bovine MsrA act,proCasp7 act,TbMetRS inhib,proCasp3 act,MsrA inhibitor,TbMetRS confirm,Jurkat tox,TbMetRS FP orth
O=[N+]([O-])c1ccc(N/N=C/c2c[nH]c3ccccc23)cc1,5,-26,7.5*,-5,0,12*,21*,55*
COc1ccc(NC(=O)CC2C(=O)N(c3ccc(OC)cc3)C(=O)N2CCc2cccs2)cc1 (centres undefined),-2,11,11*,-2,-1,20*,0,15
Brc1ccc(-c2ccc(/C=N/Nc3nc4ccccc4[nH]3)o2)cc1,-5,-24,11*,-29,3,7.9*,12,20*
O=C(CCCNC(=O)c1ccc(Cl)cc1)Nc1ccc(Br)cc1,-9,-2,9.1*,6,0,60*,6,43*
CCN1C(=O)C(CC(=O)Nc2ccc(Br)cc2)N(CCCc2ccccc2)C1=S (centres undefined),3,8,66*,0,1,77*,8,62*
OCCN=Cc1c(O)[nH]c2ccccc12,2,17,-1,3,4,.,.,.
O=C(NCCSCc1ccco1)Nc1ccc(Cl)cc1,-7,4,6.4*,-3,1,16*,4,8
CC(=O)c1ccc(N2CCN(S(=O)(=O)c3c(C(=O)N4CCCCC4)c(C)n(C)c3C)CC2)cc1,-9,8,-1,4,2,.,.,.
O=C(Cc1nc2ccccc2[nH]1)c1ccc(Cl)cc1,-2,0,1,7,0,.,.,.
COc1ccc(NC(=O)C(NC(C)=O)C(=O)Nc2ccc(F)cc2)cc1 (centres undefined),-4,-2,9.6*,-1,0,19*,-6,0
COc1cccc(/C=N/NC(=O)c2ccc3nc[nH]c3c2)c1O,-2,-12,0,8,2,.,.,.
Fc1ccc(F)c(CNc2ncnc3cc(Cl)ccc23)c1,-3,6,7.3*,3,1,21*,14,10
Clc1ccc(SCc2nc3ccccc3[nH]2)cc1,-3,0,17*,1,1,30*,8,13
Clc1ccc(OCCSCc2nc3ccccc3[nH]2)cc1,1,8,58*,4,0,73*,5,48*
Cc1cccc(NC(=O)CCNC(=O)c2ccc(Br)cc2)c1,-4,-7,31*,6,0,56*,1,70*
Cc1nc(N)sc1C(=O)N/N=C/c1ccc([N+](=O)[O-])cc1,-8,4,-1,-3,0,.,.,.
O=C(CSc1nc2ccccc2[nH]1)Nc1nc(-c2ccc(Br)cc2)cs1,-3,7,20*,6,1,36*,9,71*
CCS(=O)(=O)N1CCN(c2ccc(Cl)cc2[N+](=O)[O-])CC1,-4,-1,5.7*,2,1,14*,8,7
CC(C)(C)c1csc(NC(=O)CSC2=NCCS2)n1,0,4,6.0*,-5,-1,2,4,8
O=S(=O)(Nn1c(O)c(C=C2N=c3ccccc3=N2)sc1=S)c1ccccc1,-4,-31,55*,-9,2,65*,-5,39*
COC(=O)[C@]12C[C@H](CC(=O)NCCC(C)C)C(=O)N(Cc3ccccc3)C1=C[C@H](C(C)C)O[C@@H]2C1CC1,.,.,.,.,-1,.,.,.
Cc1ccccc1-c1ccc2c(c1)[C@@H]1C[C@H](N(C)CC3CCCCC3)[C@H]([C@H](C)O)CN1CC2,.,.,.,.,0,.,.,.
NC(=NCCc1c[nH]c2ccccc12)NC(=O)c1ccc(Cl)cc1,-12,-19,29*,7,1,35*,2,16
Cc1csc(CNc2ncnc3ccc(-c4ccccc4Cl)cc23)c1,7,-10,6.0*,-1,0,25*,4,20*
Cc1ccc(S(=O)(=O)N2[C@H](CC(=O)c3ccc(Cl)c(Cl)c3)OC[C@@H]2C(C)C)cc1,.,.,-1,.,1,.,.,.
SMILES,bovine MsrA act,proCasp7 act,TbMetRS inhib,proCasp3 act,MsrA inhibitor,TbMetRS confirm,Jurkat tox,TbMetRS FP orth
Nc1cc(Cl)ccc1N1CCCCC1,-5,5,0,5,-1,.,.,.
Cc1[nH]c2ccccc2c1C(=O)C(=O)N1CCN(c2cccc(Cl)c2)CC1,-4,6,7.1*,3,2,15*,-2,3
O=C(NCc1cccc(Cl)c1)NCc1cccc(Cl)c1,-13,5,6.2*,11,0,9.3*,9,8
COc1ccc(/C=C(/C#N)c2cccnc2)cc1OC,-4,3,16*,2,2,21*,-5,15
O=Cc1ccc([B-](F)(F)F)o1,.,.,.,.,0,.,.,.
COC(=O)c1ccccc1-c1ccc(/C=N/NC(N)=O)o1,-8,6,1,9,2,.,.,.
CCOC(=O)C1=CCN(S(=O)(=O)c2ccc(Cl)cc2)C1c1ccc(Br)cc1 (centres undefined),.,.,.,.,0,.,.,.
Fc1ccc2[nH]c3c(NCCN4CCOCC4)ncnc3c2c1,-10,14,27*,3,.,47*,14,20*
N#CC(C#N)=NNc1ccc2cn[nH]c2c1,-14,.,9.9*,.,1,24*,30*,54*
Cc1ccc(N2C(=O)c3ccccc3C2C(=O)c2cc(C)ccc2O)cc1 (centres undefined),-6,-29,0,-31,0,.,.,.
COc1ccc(CCNC(=O)CCc2nc3ccccc3[nH]2)cc1OC,-1,-2,8.3*,-4,-2,11*,2,6
COc1cc(NC(=O)[C@@H](Cc2ccccc2)NC(=O)[C@H]2O[C@@H](n3ccc(=O)[nH]c3=O)[C@H](O)[C@@H]2O)cc(OC)c1OC,.,.,.,.,0,.,.,.
CCCNC(=O)CCn1c(=S)oc2ccccc21,-3,1,0,4,2,.,.,.
Cc1nccn1CC(O)COc1ccc(Cl)cc1Cl (centres undefined),-11,0,9.5*,6,-1,11*,8,-2
Nc1nc2ccccc2n1CCOc1ccc(F)cc1,-1,-1,49*,-4,0,72*,17*,45*
CN(CC(=O)Nc1ccc(Cl)c(C(F)(F)F)c1)C(=O)/C=C/c1cccs1,-1,-8,21*,-6,1,70*,5,41*

# Bioassay records deposited in PubChem by The Scripps Research Institute Molecular Screening Center.
